Calls of active or inactive are those of the source.
Tests used:
[1] = tested on: Rattus norvegicus; experiment: Anticonvulsant activity in Sprague-Dawley rat assessed as protection against maximal electroshock-induced seizures at 30 mg/kg, po after 1 hr; format: functional, organism-based; parameters: dose 30 mg/kg
Method in brief: (§1)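 Male Sprague-Dawley rats (100–150 g), compound given orally at 30 mg/kg, dissolved in saline or suspended in 0.5% methylcellulose. Maximal electroshock seizures elicited with 60-cycle alternating current. Result recorded as number protected/number tested at each time point.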

[2] = tested on: Rattus norvegicus; experiment: Neurotoxicity in Sprague-Dawley rat assessed as […] at 30 mg/kg, po after 2 hrs […]; format: toxicity, organism-based; parameters: dose 30 mg/kg, route oral; settings: in vivo
[3] = tested on: Mus musculus; experiment: Anticonvulsant activity in albino CF1 mouse assessed as protection against maximal electroshock-induced seizures at 300 mg/kg, ip after 0.5 hr; format: functional, organism-based; parameters: dose 300 mg/kg
Method in brief: (§2)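 Male albino CF No. 1 mice (18–25 g) dosed ip at 30, 100 and 300 mg/kg in saline or 0.5% methylcellulose, tested 15, 30, 60 and 240 min after dosing. Maximal electroshock seizures elicited with 60-cycle alternating current. Scored as animals protected/animals tested, small qualitative groups.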

[4] = tested on: Mus musculus; experiment: Anticonvulsant activity in albino CF1 mouse assessed as protection against maximal electroshock-induced seizures at 100 mg/kg, ip after 4 hrs; format: functional, organism-based; parameters: dose 100 mg/kg; method in brief: as §2
[5] = tested on: Rattus norvegicus; experiment: Neurotoxicity in Sprague-Dawley rat assessed as minimal motor impairment at 30 mg/kg, po after 4 hrs by rotorod test; format: toxicity, organism-based; parameters: dose 30 mg/kg, route oral; settings: in vivo
[6] = tested on: Mus musculus; experiment: Neurotoxicity in albino CF1 mouse assessed as minimal motor impairment at 100 mg/kg, ip after 4 hrs by rotorod test; format: toxicity, organism-based; parameters: dose 100 mg/kg, route intraperitoneal; settings: in vivo
Method in brief: (§3)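 Rotarod in male CF No. 1 mice after ip dosing (30, 100, 300 mg/kg; saline or 0.5% methylcellulose) at 15–240 min. Knurled plastic rod, 1-inch diameter, 6 rpm. Toxicity means failing to stay on for 1 min on three successive attempts. Recorded as toxic/tested.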

[7] = tested on: Mus musculus; experiment: Anticonvulsant activity in albino CF1 mouse assessed as protection against maximal electroshock-induced seizures at 100 mg/kg, ip after 0.25 hr; format: functional, organism-based; parameters: dose 100 mg/kg; method in brief: as §2
[8] = tested on: Rattus norvegicus; experiment: Anticonvulsant activity in Sprague-Dawley rat assessed as protection against maximal electroshock-induced seizures at 30 mg/kg, po after 0.25 hr; format: functional, organism-based; parameters: dose 30 mg/kg; method in brief: as §1
[9] = tested on: Rattus norvegicus; experiment: Anticonvulsant activity in Sprague-Dawley rat assessed as protection against maximal electroshock-induced seizures at 30 mg/kg, po after 0.5 hr; format: functional, organism-based; parameters: dose 30 mg/kg; method in brief: as §1
[10] = tested on: Mus musculus; experiment: Neurotoxicity in albino CF1 mouse assessed as minimal motor impairment at 100 mg/kg, ip after 0.25 hr by rotorod test; format: toxicity, organism-based; parameters: dose 100 mg/kg, route intraperitoneal; settings: in vivo; method in brief: as §3
[11] = tested on: Mus musculus; experiment: Anticonvulsant activity in albino CF1 mouse assessed as protection against subcutaneous metrazol-induced seizures at 30 to 300 mg/kg, ip after 0.5 to 4 hrs; format: functional, organism-based
Method in brief: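 CF No. 1 male mice dosed ip at 30, 100 or 300 mg/kg (saline or 0.5% methylcellulose), then given pentetrazole 85 mg/kg sc as 0.5% solution in posterior midline. Watched 30 min. Protection means no threshold seizure (single clonic spasm episode of at least 5 s). Expressed as protected/tested.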

[12] = tested on: Mus musculus; experiment: Anticonvulsant activity in albino CF1 mouse assessed as protection against maximal electroshock-induced seizures at 300 mg/kg, ip after 4 hrs; format: functional, organism-based; parameters: dose 300 mg/kg; method in brief: as §2
[13] = tested on: Mus musculus; experiment: Neurotoxicity in albino CF1 mouse assessed as minimal motor impairment at 100 mg/kg, ip after 1 hr by rotorod test; format: toxicity, organism-based; parameters: dose 100 mg/kg, route intraperitoneal; settings: in vivo; method in brief: as §3
[14] = tested on: Rattus norvegicus; experiment: Anticonvulsant activity in Sprague-Dawley rat assessed as protection against maximal electroshock-induced seizures at 30 mg/kg, po after 2 hrs; format: functional, organism-based; parameters: dose 30 mg/kg; method in brief: as §1
[15] = tested on: Rattus norvegicus; experiment: Neurotoxicity in Sprague-Dawley rat assessed as […] at 30 mg/kg, po after 1 hr […]; format: toxicity, organism-based; parameters: dose 30 mg/kg, route oral; settings: in vivo
[16] = tested on: Mus musculus; experiment: Anticonvulsant activity in albino CF1 mouse assessed as protection against maximal electroshock-induced seizures at 100 mg/kg, ip after 1 hr; format: functional, organism-based; parameters: dose 100 mg/kg; method in brief: as §2
[17] = tested on: Mus musculus; experiment: Neurotoxicity in albino CF1 mouse assessed as minimal motor impairment at 300 mg/kg, ip after 4 hrs by rotorod test; format: toxicity, organism-based; parameters: dose 300 mg/kg, route intraperitoneal; settings: in vivo; method in brief: as §3
[18] = tested on: Rattus norvegicus; experiment: Anticonvulsant activity in Sprague-Dawley rat assessed as protection against maximal electroshock-induced seizures at 30 mg/kg, po after 4 hrs; format: functional, organism-based; parameters: dose 30 mg/kg; method in brief: as §1
[19] = tested on: Mus musculus; experiment: Neurotoxicity in albino CF1 mouse assessed as minimal motor impairment at 100 mg/kg, ip after 0.5 hr by rotorod test; format: toxicity, organism-based; parameters: dose 100 mg/kg, route intraperitoneal; settings: in vivo; method in brief: as §3
[20] = tested on: Rattus norvegicus; experiment: Neurotoxicity in Sprague-Dawley rat assessed as minimal motor impairment at 30 mg/kg, po after 0.5 hr by rotorod test; format: toxicity, organism-based; parameters: dose 30 mg/kg, route oral; settings: in vivo
[21] = tested on: Mus musculus; experiment: Anticonvulsant activity in albino CF1 mouse assessed as protection against maximal electroshock-induced seizures at 100 mg/kg, ip after 0.5 hr; format: functional, organism-based; parameters: dose 100 mg/kg; method in brief: as §2
[22] = tested on: Rattus norvegicus; experiment: Neurotoxicity in Sprague-Dawley rat assessed as […] at 30 mg/kg, po after 0.25 hr […]; format: toxicity, organism-based; parameters: dose 30 mg/kg, route oral; settings: in vivo
[23] = tested on: Mus musculus; experiment: Neurotoxicity in albino CF1 mouse assessed as minimal motor impairment at 300 mg/kg, ip after 0.5 hr by rotorod test; format: toxicity, organism-based; parameters: dose 300 mg/kg, route intraperitoneal; settings: in vivo; method in brief: as §3
[24] = tested on: Mus musculus; experiment: Anticonvulsant activity in albino CF1 mouse assessed as protection against 6 Hz psychomotor seizure at 100 mg/kg, ip after 2 hrs by minimal clonic seizure test; format: functional, organism-based; parameters: dose 100 mg/kg
Method in brief: (§4)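 Male albino CF No. 1 mice, 18–25 g. Compound dissolved in saline or suspended in 0.5% methylcellulose and given ip beforehand. Corneal stimulation with 0.2 ms monopolar rectangular pulses at 6 Hz for 3 s from a constant-current device. Mice restrained during stimulation, then released and observed for the minimal clonic seizure and automatistic behaviour.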

[25] = tested on: Mus musculus; experiment: Anticonvulsant activity in albino CF1 mouse assessed as protection against 6 Hz psychomotor seizure at 100 mg/kg, ip after 1 hr by minimal clonic seizure test; format: functional, organism-based; parameters: dose 100 mg/kg; method in brief: as §4
[26] = tested on: Mus musculus; experiment: Anticonvulsant activity in albino CF1 mouse assessed as protection against 6 Hz psychomotor seizure at 100 mg/kg, ip after 0.25 hr by minimal clonic seizure test; format: functional, organism-based; parameters: dose 100 mg/kg; method in brief: as §4
[27] = tested on: Mus musculus; experiment: Anticonvulsant activity in albino CF1 mouse assessed as protection against 6 Hz psychomotor seizure at 100 mg/kg, ip after 0.5 hr by minimal clonic seizure test; format: functional, organism-based; parameters: dose 100 mg/kg; method in brief: as §4
[28] = tested on: Mus musculus; experiment: Anticonvulsant activity in albino CF1 mouse assessed as protection against 6 Hz psychomotor seizure at 100 mg/kg, ip after 4 hrs by minimal clonic seizure test; format: functional, organism-based; parameters: dose 100 mg/kg; method in brief: as §4
[29] = tested on: Mus musculus; experiment: […] activity in ip dosed albino CF1 mouse assessed as inhibition of phenylbenzoquinone-induced writhing administered after 30 mins prior challenge; format: functional
Method in brief: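 Male Albino Swiss (CD-1) mice, 6-8 per dose. Compound given ip in 0.5% methylcellulose. 30 min later, 0.25 ml of 0.02% phenylbenzoquinone injected. After 5 min, writhes counted over 10 min. % effect = (vehicle mean − drug mean)/vehicle mean × 100. ED50 derived; Student's t-test.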

[30] = tested on: Mus musculus; experiment: Anticonvulsant activity in albino CF1 mouse assessed as protection against maximal electroshock-induced seizures at 30 mg/kg, ip after 0.5 hr; format: functional, organism-based; parameters: dose 30 mg/kg
Method in brief: (§5)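 Male albino CF No. 1 mice, 18–25 g. Compound in saline or 0.5% methylcellulose, ip. Seizures elicited by 60-cycle alternating current maximal electroshock. Result expressed as animals protected/animals tested.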

[31] = tested on: Mus musculus; experiment: Anticonvulsant activity in albino CF1 mouse assessed as protection against maximal electroshock-induced seizures at 30 mg/kg, ip after 4 hrs; format: functional, organism-based; parameters: dose 30 mg/kg; method in brief: as §5
[32] = tested on: Mus musculus; experiment: Neurotoxicity in albino CF1 mouse assessed as minimal motor impairment at 30 mg/kg, ip after 0.5 hr by rotorod test; format: toxicity, organism-based; parameters: dose 30 mg/kg, route intraperitoneal; settings: in vivo
Method in brief: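 Male albino CF No. 1 mice, compound ip in saline or 0.5% methylcellulose. Rotarod: 1-inch knurled rod at 6 rpm. Toxicity is failure to stay on the rod for 1 min on three successive attempts. Expressed as toxic/tested.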

[33] = tested on: Mus musculus; experiment: Analgesic activity in albino CF1 mouse assessed as inhibition of heat-induced paw licking or jumping behaviour administered after 30 mins prior heat challenge by hot plate method; format: functional
[34] = tested on: Mus musculus; experiment: Anesthetic activity in albino CF1 mouse assessed as latency in response to thermal stimuli administered as 1% solution, sc measured after 15 mins by modified tail immersion test; format: functional
Method in brief: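 Male Albino Swiss (CD-1) mice, 6-8 per group, tested at 1% and 2% compound concentration. Tail distal 3 cm immersed in water at 50 ± 0.5 °C 15 min after treatment. Tail-withdrawal latency recorded with a 20 s cutoff. Value is % difference in latency vs vehicle-treated mice. Mean ± SEM, Student's t-test.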

[35] = tested on: Mus musculus; experiment: Anesthetic activity in […] assessed as latency in response to thermal stimuli administered as 2% solution, sc measured after 15 mins by modified tail immersion test; format: functional, albino CF1
[36] = tested on: Mus musculus; experiment: Neurotoxicity in albino CF1 mouse assessed as minimal motor impairment at 30 mg/kg, ip after 4 hrs by rotorod test; format: toxicity, organism-based; parameters: dose 30 mg/kg, route intraperitoneal; settings: in vivo; method in brief: as §3

SMILES | Activity [3] | Activity [4] | Activity [6] | Activity [7] | Activity [10] | Activity [11] | Activity [12] | Activity [13] | Activity [16] | Activity [17] | Activity [19] | Activity [21] | Activity [23] | Activity [24] | Activity [25] | Activity [26] | Activity [27] | Activity [28] | ED50 [29] [mg/kg] | Activity [30] | also measured
C/C(Nc1ccccc1)=C1\CCOC1=O | Active | inactive | Non-toxic | Active | Non-toxic | inactive | inactive | Non-toxic | inactive | Non-toxic | Non-toxic | inactive | Toxic |  |  |  |  |  |  |  | Activity [1]: inactive; Activity [2]: Non-toxic; Activity [5]: Non-toxic; Activity [8]: inactive; Activity [9]: inactive; Activity [14]: inactive; Activity [15]: Non-toxic; Activity [18]: inactive; Activity [20]: Non-toxic; Activity [22]: Non-toxic
NC(=O)c1ccccc1OC1CCOC1=O (racemic) | inactive | inactive | Non-toxic |  |  | inactive | inactive |  |  | Non-toxic | Non-toxic | inactive | Non-toxic | inactive | inactive | inactive | inactive | inactive | 7.9 |  | 
Cl.O=C1OCCC1NC1CCCCC1 (racemic) | inactive | inactive | Non-toxic |  |  | inactive | inactive |  |  | Non-toxic | Non-toxic | inactive | Non-toxic | Active | inactive | inactive | inactive | inactive |  | inactive | Activity [31]: inactive; Activity [32]: Toxic
O=C1OCCC1N1CCN(c2ccccc2)CC1 (racemic) | Active | inactive | Non-toxic | inactive | Non-toxic | inactive | inactive | Non-toxic | inactive | Non-toxic | Toxic | inactive | Toxic |  |  |  |  |  | 2.4 |  | ED50 [33]: 4 mg/kg; Activity [34]: 102%; Activity [35]: 146%
COc1ccc(Cl)cc1N1CCN(C2CCOC2=O)CC1 (racemic) | Active | inactive | Toxic | inactive | Non-toxic | inactive | inactive | Toxic | inactive | Toxic | Toxic | inactive | Toxic |  |  |  |  |  | 19 | inactive | Activity [36]: Non-toxic; ED50 [33]: 28.1 mg/kg; Activity [34]: 12%; Activity [31]: inactive; Activity [32]: Toxic; Activity [35]: 29%
